SKN-1 inh: blocks SKN-1 activity in C. elegans; C. elegans VP596 Pgst-4::GFP/RFP ratio, acrylamide-induced, 24 h; inhibition, % at 21.8 µM; 360,000 compounds, 0.49% hits; AID 624304;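 active = interference check ratio from 0.5 to 1.5 plus GFP to RFP signal ratio inhibition reaching or exceeding a fixed threshold, cut at about 30% in these data, passing the limit was not always enough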
MT1-MMP act inh: blocks activation of human MT1-MMP; P50281; HT1080 RFP-PRO-GFP cells, GFP/RFP ratio fluorescence, overnight; percent of plate control window, DMSO zero; 360,000 compounds, 0.061% hits; GFP/RFP ratio change, % at 20 µM; AID 651647;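 active = GFP/RFP ratio change of at least 30% with cell ATP level not reduced by more than half and red fluorescence within 50% of control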
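Compound: 20 µM single dose, 1% DMSO / System: HT1080 RFP-PRO-GFP cells / Controls: DMSO and RFP-L50D-GFP cell wells / Read-out basis: GFP/RFP fluorescence ratio / Schedule: overnight compound exposure at 37 °C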
MPTP block: permeability transition pore inhibition | 360,000 compounds, 1.4% hits | AID 602449 | inhibition, % at 10 µM | isolated mouse mitochondria, Ca2+ swelling absorbance, 30 min;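 active = inhibition of 50% or more, scaled per plate between neutral and stimulator controls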;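 note: 0% = DMSO wells given calcium and 100% = 1 mM EGTA wells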
ATG4B inhibitor: blocks human ATG4B protease cleavage of LC3 substrate; Q9Y4P1; ATG4B cleavage of LC3-PLA2, NBD-HPC fluorescence, 1 h; inhibition, % at 8.33 µM; 340,000 compounds, 0.51% hits; in the data active = inhibition above about 40%
Target sequence (Q9Y4P1 whole entry, looked up): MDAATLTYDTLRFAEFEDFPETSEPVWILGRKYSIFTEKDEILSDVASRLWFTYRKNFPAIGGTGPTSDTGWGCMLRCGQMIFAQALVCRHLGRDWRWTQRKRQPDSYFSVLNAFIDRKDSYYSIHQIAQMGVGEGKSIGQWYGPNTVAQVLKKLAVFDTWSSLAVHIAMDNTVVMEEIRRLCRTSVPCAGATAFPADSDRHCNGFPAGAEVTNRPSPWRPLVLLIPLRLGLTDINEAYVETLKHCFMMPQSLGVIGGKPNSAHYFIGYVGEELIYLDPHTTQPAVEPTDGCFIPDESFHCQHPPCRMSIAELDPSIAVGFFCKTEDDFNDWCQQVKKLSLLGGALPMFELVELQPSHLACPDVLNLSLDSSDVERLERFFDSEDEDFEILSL
ATG4B confirm: confirmation of human ATG4B inhibitors. inhibition, % at 8.33 µM. 320 compounds, 92% hits. ATG4B protease fluorescent substrate cleavage assay. AID 504757. shares compounds with ATG4B inhibitor; in the data active = inhibition above about 39%
PLA2 counter: counter-screen for ATG4B inhibitors: human phospholipase A2; shares compounds with ATG4B inhibitor; inhibition, % at 8.33 µM; purified PLA2, NBD-C6-HPC fluorescence, 45 min; 1,600 compounds, 66% hits; in the data active = inhibition above about 50%
Target sequence (P04054 whole entry, looked up): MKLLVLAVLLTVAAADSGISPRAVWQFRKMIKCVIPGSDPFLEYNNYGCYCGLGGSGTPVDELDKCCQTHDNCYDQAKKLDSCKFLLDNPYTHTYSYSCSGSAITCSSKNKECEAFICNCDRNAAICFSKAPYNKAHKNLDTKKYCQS
* marks the source's active call; other numbers are inactive results; . = no result shown; ! = repeats disagree. Only some compounds are listed: those with a hit (about 2.3% of all), similar ones and a draw of the others.

SMILES	SKN-1 inh	MT1-MMP act inh	MPTP block	ATG4B inhibitor	others
O=C(COC(=O)c1ncc(Cl)c(Cl)c1Cl)c1ccc(Cl)s1	-1.4	2.5	-5.6	40.0	PLA2 counter=22.2
O=C(O)COc1ccc(-c2nc(-c3ccccc3)c(-c3ccccc3)[nH]2)cc1	17.5	-0.2	-2.8	47.8*	PLA2 counter=59.0*
Cc1cccc(NC(=S)NC(C)CCc2ccccc2)c1 (stereo not drawn)	4.9	-4.0	30.4	12.1
Cc1ccc2cc3cc(C(=O)N4CC(C)CC(C)C4)oc3nc2c1 (stereo not drawn)	38.8*	3.5	1.1	44.9*	PLA2 counter=56.9*
CC(=O)Nc1ccc(S(=O)(=O)Nc2nc3ccccc3nc2Nc2ccc3ccccc3c2)cc1	11.3	-27.8	4.6	48.1*	PLA2 counter=57.9*
CON(C)S(=O)(=O)c1cccc(C(=O)N(CC(=O)Nc2ccccc2C(F)(F)F)Cc2ccco2)c1	12.1	-2.5	-2.4	-6.1
CC(C)c1ccc(N(CC(=O)Nc2ccc(S(=O)(=O)N3CCOCC3)cc2)S(C)(=O)=O)cc1	40.0*	3.6	2.6	-17.4
Cc1ccc(C(=O)NCCN2C3=NC[C@H](C(C)C)N3C[C@H]2Cc2ccc(O)cc2)cc1Br	-3.6	-3.8	1.3	1.1
CNc1cnc(-c2ccccc2OC)cn1	-4.5	1.6	-0.8	.
COc1cc(OC)cc(-c2nnc(SCc3c(F)cccc3Cl)o2)c1	9.9	-3.4	4.6	58.8*	PLA2 counter=58.1*
O=C(O)C(Cc1ccccc1)N1C(=O)/C(=C/c2ccccc2)SC1=S (stereo not drawn)	4.8	0.7	1.5	18.3
O=C(Nc1cc(C(F)(F)F)ccc1-n1cncn1)c1ccc(-c2ccccc2)cc1	12.4	1.0	1.6	-8.0
Cc1cccc(C)c1NC(=O)C(c1ccncc1)n1c(=O)c(-c2cc3ccccc3[nH]2)nc2ccccc21 (stereo not drawn)	-6.6	-14.3	3.0	.
CCOc1ccc(N2CC(C(=O)OCC(=O)NCc3ccccc3)CC2=O)cc1 (stereo not drawn)	2.1	-2.9	-0.2	-8.3
COc1ccc(NC(=O)c2ccc(-c3ccc([N+](=O)[O-])cc3)o2)cc1	4.4	1.4	4.2	-4.4
CCCCNC(=O)C1(NC(=O)Nc2ccc(C)cc2)CCCCC1	8.2	3.4	-1.8	-7.8
O=C(N/N=C1\CC(c2ccccc2)Oc2ccccc21)c1ccc(O)cc1 (stereo not drawn)	1.2	0.3	0.1	43.1*	PLA2 counter=54.9*
Cc1ccc(S(=O)(=O)NCc2c(Cl)cccc2Oc2ccccc2)cc1	2.0	-0.7	0.8	63.1*	PLA2 counter=58.9*
COc1cccc(/C=C/C(=O)c2ccc(NC3=NCCCS3)cc2)c1	18.4	1.1	-0.2	0.3
COCCN=c1scc(-c2cc(OC)c(OC)c(OC)c2)n1/N=C/c1c(C)[nH]c2ccccc12	22.8	-19.6	4.1	42.6*	PLA2 counter=70.6*
C=CC#CC[N+]1(CC#Cc2ccccc2)CCOCC1	2.4	-3.5	-3.1	69.8*	ATG4B confirm=46.0*;PLA2 counter=-2.7
COc1cc(/C=C/C(O)=C/C(=O)/C=C/c2ccc(O)cc2)ccc1O	10.9	-24.1	27.9	48.4*	PLA2 counter=47.2
O=C(CN1C(=O)COc2ccccc21)NCCCN1CCc2ccccc2C1	4.7	0.5	0.1	75.6*	PLA2 counter=-11.8
Cc1ccccc1-c1nnc(SCc2ccccc2F)o1	-4.2	2.7	2.1	54.2*	PLA2 counter=63.7*
CCN1CCCC1CNC(=O)c1cc2c(-c3cccc(OC)c3)nn(C)c2s1 (stereo not drawn)	5.0	0.4	0.4	-11.1
SMILES	SKN-1 inh	MT1-MMP act inh	MPTP block	ATG4B inhibitor	others
CC(=O)C1=CCC(c2ccc(C)cc2)N(S(=O)(=O)c2ccc(Cl)cc2)C1 (stereo not drawn)	7.1	0.0	0.1	.
Cc1cc(OCC(=O)NNC(=O)c2cccs2)ccc1Br	-8.0	-3.6	0.3	-4.5
Cc1ccc(NC(=O)Nc2c(C)[nH]c(=O)[nH]c2=O)cc1Cl	10.1	3.2	-0.5	2.5
COc1ccc(C2=NOC(Cn3nc(C(=O)NCc4cccc(C(F)(F)F)c4)cc3-c3ccccc3)C2)cc1 (stereo not drawn)	7.1	8.1	1.2	66.9*	PLA2 counter=82.3*
CC(=O)c1ccc(N2CCN(C(=O)CCCn3c(=S)[nH]c4cc5c(cc4c3=O)OCO5)CC2)cc1	-21.8	2.1	6.3	44.6*	PLA2 counter=60.6*
CCC1(C)Cc2ccccc2-c2[nH][nH]c(=O)c21 (stereo not drawn)	0.7	-3.2	0.5	5.1
CCn1c(SCC(=O)NC2CCCCC2)nnc1-c1cc2cccc(OC)c2o1	44.6*	2.2	-0.5	-10.0
CC(C)CCn1c2ccccc2c2cc(CC(N)=O)ccc21	3.4	-0.9	2.0	68.0*	PLA2 counter=77.2*
c1ccc(CNc2ncnc3c2oc2ccccc23)nc1	12.7	-3.0	0.6	-3.7
CCN(CC)CCOC(=O)c1ccc(NC(=O)CCCN2C(=O)/C(=C\c3cccs3)SC2=S)cc1	38.6*	-0.4	-0.1	-3.0
O=C1C(=O)N(C/C=C/c2ccccc2)c2ccccc21	-8.7	2.3	0.7	49.3*	PLA2 counter=54.1*
CCc1ccccc1N(CC)C(=O)C1CCN(c2ncnc3c2nc2n3CCCCC2)CC1	7.6	8.9	-2.2	52.5*	PLA2 counter=65.6*
COc1ccc(-c2cc(CNS(=O)(=O)c3ccc(F)cc3)on2)cc1	12.4	4.7	-0.1	-6.8
O=C(Nc1c(C(=O)O)oc2ccc(Br)cc12)c1ccccc1	8.9	-5.6	-0.9	47.9*	PLA2 counter=57.1*
CC(/C=C1\SC(=S)N(CCCC(=O)Nc2ccc(C(=O)O)cc2)C1=O)=C\c1ccccc1	7.5	-1.3	4.2	64.5*	ATG4B confirm=41.0*;PLA2 counter=28.1
O=C1c2ccccc2C(=O)N1c1ccccc1	13.7	6.3	1.1	-0.5
Cc1ccc(-c2nc(-c3cccnc3)sc2CC(=O)Nc2ccc3nc(C)sc3c2)cc1	-1.2	-5.1	4.4	44.7*	PLA2 counter=12.2
Cc1cc(N/N=C/c2ccc(F)cc2)nc(NCc2ccccc2)n1	9.4	1.1	13.1	71.0*	PLA2 counter=63.6*
O=C(c1ccc2[nH]c(=O)c(=O)[nH]c2c1)N1CCN(c2ccccc2)CC1	8.3	-1.0	-1.7	4.1
COc1cc(C=O)ccc1OCc1ccccc1Br	3.3	2.6	31.1	52.9*	PLA2 counter=51.8*
CCc1nnc(NC(=O)C(c2ccccc2)c2ccccc2)s1	-3.6	-3.0	0.6	4.7
CN1CCN(CC(O)COc2ccc(OCC(O)CN3CCN(C)CC3)cc2)CC1 (stereo not drawn)	-15.2	0.4	0.1	-9.6
CC1=NN(c2ccccc2)C(=O)/C1=C/N(C)C	-9.5	0.0	1.0	-11.0
Cc1ccc(CN(c2ccc(C(=O)N3CCc4ccccc4C3)cc2)S(C)(=O)=O)cc1	6.3	-4.5	-1.1	55.5*	PLA2 counter=59.9*
CC(=O)C[C@H](O)CC(=O)[C@H]1OC(=O)CCCCCCCCc2ccccc21	-3.1	-23.1	3.6	-6.8
SMILES	SKN-1 inh	MT1-MMP act inh	MPTP block	ATG4B inhibitor	others
Cc1cnn(-c2nc(-c3cccs3)cc(C(F)(F)F)n2)c1	20.5	-2.2	-0.5	5.1
O=C(c1ccc(-n2c(SCc3cccc(F)c3)nc3ccccc3c2=O)cc1)N1CCOCC1	1.8	-1.7	-3.7	47.9*	ATG4B confirm=59.4*;PLA2 counter=43.6
CN(C)CCCOc1ccc(Cl)cc1Br	4.4	2.1	-1.0	2.8
CCCCCc1c(CC)ncn1CCc1ccccc1OC	14.4	-11.2	15.4	.
CC(=O)Nc1ccc(S(=O)(=O)NCc2ccc(C)cc2)cc1	-12.2	-1.4	-0.2	2.7
Cc1ccccc1-c1nc(CS(=O)(=O)CC(=O)NCCN2CCCC2)c(C)o1	2.0	0.0	0.5	-4.3
CCc1nc(N2CCCC(C)C2)c2oc3ccccc3c2n1 (stereo not drawn)	27.3	-3.7	13.7	42.9*	PLA2 counter=52.4*
O=C(Nc1c(F)cccc1F)c1ccc2c(c1)CCN2S(=O)(=O)c1ccccc1	0.7	3.0	0.5	69.1*	PLA2 counter=69.1*
